Reference: ChEMBL document CHEMBL4270524, “Enhanced antimalarial activity of plasmepsin V inhibitors by modification of the P2 position of PEXEL peptidomimetics” (Eur J Med Chem, 2018)
pEC50, pIC50: −log10 of the molar value. Active and inactive are the calls of the source. No cut-off for these calls is given here. Square brackets hold non-standard residues; d marks the D form. Peptide text beside a SMILES is read from it. * marks the point of attachment. Dip = N[C@H](C(=O)O)C(c1ccccc1)c1ccccc1; Sta = CC(C)C[C@H](N)[C@@H](O)CC(=O)O; Gly(cPent) = N[C@H](C(=O)O)C1CCCC1; Igl = N[C@H](C(=O)O)C1Cc2ccccc2C1; Chg = N[C@H](C(=O)O)C1CCCCC1; NHPhenethyl = c1ccc(CCN*)cc1; Phg = N[C@H](C(=O)O)c1ccccc1; Tle = CC(C)(C)[C@H](N)C(=O)O; Nva = CCC[C@H](N)C(=O)O; Abu = CC[C@H](N)C(=O)O; Cbz = O=C(OCc1ccccc1)*

Assays:
[1] = Inhibition of recombinant Plasmodium vivax plasmepsin 5 expressed in High five insect cells using DABCYLRNKRTLAQKQ-E-EDANS as substrate measured after 120 mins by fluorescence assay
In short: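 Enzyme purified by anti-FLAG affinity then Superdex 75 gel filtration. Each well held 2.5 ng enzyme and 12 µM (Km) substrate in 25 mM Tris-HCl/25 mM MES pH 6.4 with 0.005% Tween-20 and 1% DMSO final. Ten-point 1-in-3 compound dilutions. Fluorescence read at ex 340/em 495 nm. IC50 from four-parameter fit constrained to 0 and 100%; mean and SD, n=3.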

HepG2 = experiment: Cytotoxicity against human HepG2 cells after 48 hrs by CellTiter-Glo assay; format: functional, cell-based; details: HepG2, 48 h
In short: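 Cells kept in DMEM with 10% FCS at 37 °C, 5% CO2. 1 × 10^4 cells seeded per well and exposed to a 10-point compound titration for 48 h at 37 °C. Viability normalised to DMSO (100%) and 10 µM bortezomib (0%). EC50 given as mean and SD of three experiments.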

[2] = biological target: Plasmepsin V (Plasmodium falciparum (isolate 3D7)) (UniProt Q8I6Z5); experiment: Inhibition of plasmepsin 5 in Plasmodium falciparum 3D7 co-expressing PfEMP3-GFP infected in human erythrocytes assessed as accumulation of uncleaved PfEMP3-GFP at 1 to 20 uM after 3 hrs by immunoblot analysis; format: cell-based
In short: (§1)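 Parasites cultured in O+ erythrocytes at 4% haematocrit in RPMI 1640 with 25 mM HEPES pH 7.4, 0.2% bicarbonate, 0.5% Albumax II under 5% CO2/5% O2 gas at 37 °C. Magnet-purified 24–34 h trophozoites treated 3 h at 37 °C; DMSO vehicle control. Saponin-lysed pellets run on SDS-PAGE and probed with anti-GFP, with HSP70 as loading control. ECL read-out, quantified by densitometry.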

Plasmodium falciparum = experiment: Antiplasmodial activity against ring-stage Plasmodium falciparum 3D7 assessed as reduction in parasite viability after 72 hrs by LDH assay; format: functional, organism-based; details: 3D7, 72 h
In short: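 Sorbitol-synchronised early ring-stage parasites grown in RPMI-HEPES with L-glutamine and Albumax II, exposed to ten-point compound titrations in DMSO (≤0.02% final) for 72 h. Parasitemia read by LDH activity (NADH consumption) relative to DMSO control. EC50 from 4-parameter variable-slope sigmoidal fit; means and SD of three independent experiments.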

[3] = biological target: Plasmepsin V (Plasmodium falciparum (isolate 3D7)) (UniProt Q8I6Z5); experiment: Inhibition of plasmepsin 5 in Plasmodium falciparum 3D7 co-expressing PfEMP3-GFP infected in human erythrocytes assessed as accumulation of uncleaved PfEMP3-GFP after 3 hrs by immunoblot analysis; format: cell-based; in short: as §1
[4] = biological target: Plasmepsin V (Plasmodium falciparum (isolate 3D7)) (UniProt Q8I6Z5); experiment: Inhibition of plasmepsin 5 in Plasmodium falciparum 3D7 co-expressing PfEMP3-GFP infected in human erythrocytes assessed as accumulation of uncleaved PfEMP3-GFP at 1 to 10 uM after 3 hrs by immunoblot analysis; format: cell-based; in short: as §1

Chain of Plasmepsin V (Plasmodium falciparum (isolate 3D7)) (Q8I6Z5 whole entry, looked up): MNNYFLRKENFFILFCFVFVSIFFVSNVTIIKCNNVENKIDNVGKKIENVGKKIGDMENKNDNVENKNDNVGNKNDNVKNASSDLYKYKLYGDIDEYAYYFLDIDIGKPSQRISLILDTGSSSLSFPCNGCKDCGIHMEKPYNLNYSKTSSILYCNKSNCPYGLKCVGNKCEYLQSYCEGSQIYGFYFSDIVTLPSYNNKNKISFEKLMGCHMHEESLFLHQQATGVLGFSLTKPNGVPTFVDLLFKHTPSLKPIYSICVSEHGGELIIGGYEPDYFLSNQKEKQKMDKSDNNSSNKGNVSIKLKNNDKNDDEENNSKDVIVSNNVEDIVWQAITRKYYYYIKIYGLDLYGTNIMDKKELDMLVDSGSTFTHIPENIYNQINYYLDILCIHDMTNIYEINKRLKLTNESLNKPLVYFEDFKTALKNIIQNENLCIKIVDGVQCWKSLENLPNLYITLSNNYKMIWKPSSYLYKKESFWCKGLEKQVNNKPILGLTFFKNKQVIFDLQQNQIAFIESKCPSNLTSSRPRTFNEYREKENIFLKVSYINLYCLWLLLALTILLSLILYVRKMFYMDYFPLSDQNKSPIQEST

SMILES | pIC50 [1] | pEC50 (HepG2) | inhibition [2] | pEC50 (Plasmodium falciparum) | inhibition [3] | inhibition [4]
CC(C)C[C@H](NC(=O)[C@@H](NC(=O)[C@H](CCONC(=N)N)NC(=O)OCc1ccccc1)c1ccccc1)[C@@H](O)CC(=O)NCCc1ccccc1 | 8.52 | < 4.40 | Active | 7.15 |  | 
CC(C)C[C@H](NC(=O)[C@@H](NC(=O)[C@H](CCCNC(=N)N)NC(=O)OCc1ccccc1)[C@H](C)c1ccccc1)[C@@H](O)CC(=O)NCCc1ccccc1 | < 5.00 | 4.45 |  | < 5.00 |  | 
CCN(CC)CCCC(C)Nc1ccnc2cc(Cl)ccc12 (centres undefined) [CHLOROQUINE] |  | 5.00 |  | 8.22 |  | 
CC(C)C[C@H](NC(=O)[C@H](Cc1ccccc1)NC(=O)[C@H](CCCNC(=N)N)NC(=O)OCc1ccccc1)[C@@H](O)CC(=O)NCCc1ccccc1 (Cbz-Arg-Phe-[Sta]-NHPhenethyl) | 5.51 | < 4.40 |  | < 5.00 |  | 
CCC[C@H](NC(=O)[C@H](CCCNC(=N)N)NC(=O)OCc1ccccc1)C(=O)N[C@@H](CC(C)C)[C@@H](O)CC(=O)NCCc1ccccc1 (Cbz-Arg-[Nva]-[Sta]-NHPhenethyl) | 6.94 |  |  | 5.62 |  | 
O[C@@H](c1cc(C(F)(F)F)nc2c(C(F)(F)F)cccc12)[C@H]1CCCCN1 [(S,R)-MEFLOQUINE] |  | 5.01 |  | 7.89 |  | 
CC(C)C[C@H](NC(=O)[C@@H](NC(=O)[C@H](CCCNC(=N)N)NC(=O)OCc1ccccc1)C(C)(C)C)[C@@H](O)CC(=O)NCCc1ccccc1 (Cbz-Arg-[Tle]-[Sta]-NHPhenethyl) | 5.17 | < 4.40 |  | < 5.00 |  | 
CC(C)C[C@H](NC(=O)[C@@H](NC(=O)[C@H](CCCNC(=N)N)NC(=O)OCc1ccccc1)C(c1ccccc1)c1ccccc1)[C@@H](O)CC(=O)NCCc1ccccc1 (Cbz-Arg-[Dip]-[Sta]-NHPhenethyl) | < 5.00 | < 4.40 |  | < 5.00 |  | 
CC[C@H](NC(=O)[C@H](CCCNC(=N)N)NC(=O)OCc1ccccc1)C(=O)N[C@@H](CC(C)C)[C@@H](O)CC(=O)NCCc1ccccc1 (Cbz-Arg-[Abu]-[Sta]-NHPhenethyl) | 6.29 | < 4.40 |  | 5.50 |  | 
CC(C)C[C@H](NC(=O)[C@@H](NC(=O)[C@H](CCCNC(=N)N)NC(=O)OCc1ccccc1)C1CCCC1)[C@@H](O)CC(=O)NCCc1ccccc1 (Cbz-Arg-[Gly(cPent)]-[Sta]-NHPhenethyl) | 7.26 | < 4.40 |  | 5.56 |  | 
CC(C)C[C@H](NC(=O)[C@H](C)NC(=O)[C@H](CCCNC(=N)N)NC(=O)OCc1ccccc1)[C@@H](O)CC(=O)NCCc1ccccc1 (Cbz-Arg-Ala-[Sta]-NHPhenethyl) | 5.14 | < 4.40 |  | < 5.00 |  | 
CC(C)C[C@H](NC(=O)[C@@H](NC(=O)[C@H](CCCNC(=N)N)NC(=O)OCc1ccccc1)[C@H](O)c1ccccc1)[C@@H](O)CC(=O)NCCc1ccccc1 | 5.18 | < 4.40 |  | < 5.00 |  | 
CC(C)C[C@H](NC(=O)[C@@H](NC(=O)[C@H](CCONC(=N)N)NC(=O)OCc1ccccc1)C1CCCCC1)[C@@H](O)CC(=O)NCCc1ccccc1 | 8.30 | < 4.40 |  | 7.05 | Active | 
CC(C)C[C@H](NC(=O)[C@@H](NC(=O)[C@H](CCCNC(=N)N)NC(=O)OCc1ccccc1)C(C)C)[C@@H](O)CC(=O)NCCc1ccccc1 (Cbz-Arg-Val-[Sta]-NHPhenethyl) | 6.94 | < 4.40 |  | 5.47 |  | 
CC(C)C[C@H](NC(=O)[C@@H](NC(=O)[C@H](CCCNC(=N)N)NC(=O)OCc1ccccc1)C1Cc2ccccc2C1)[C@@H](O)CC(=O)NCCc1ccccc1 (Cbz-Arg-[Igl]-[Sta]-NHPhenethyl) | 6.18 | 4.63 |  | 5.21 |  | 
CC[C@H](C)[C@H](NC(=O)[C@H](CCONC(=N)N)NC(=O)OCc1ccccc1)C(=O)N[C@@H](CC(C)C)[C@@H](O)CC(=O)NCCc1ccccc1 | 7.80 |  |  | 6.74 |  | 
CC(C)C[C@H](NC(=O)[C@H](CCCNC(=N)N)NC(=O)OCc1ccccc1)C(=O)N[C@@H](CC(C)C)[C@@H](O)CC(=O)NCCc1ccccc1 (Cbz-Arg-Leu-[Sta]-NHPhenethyl) | 6.78 | < 4.40 |  | 5.30 |  | 
CC(C)C[C@H](NC(=O)[C@@H](NC(=O)[C@H](CCCNC(=N)N)NC(=O)OCc1ccccc1)[C@@H](C)O)[C@@H](O)CC(=O)NCCc1ccccc1 (Cbz-Arg-Thr-[Sta]-NHPhenethyl) | 5.69 | < 4.40 |  | < 5.00 |  | 
CC[C@H](C)[C@H](NC(=O)[C@H](CCCNC(=N)N)NC(=O)OCc1ccccc1)C(=O)N[C@@H](CC(C)C)[C@@H](O)CC(=O)NCCc1ccccc1 (Cbz-Arg-Ile-[Sta]-NHPhenethyl) | 7.59 |  |  | 5.99 |  | 
CC(C)C[C@H](NC(=O)[C@@H](NC(=O)[C@H](CCCNC(=N)N)NC(=O)OCc1ccccc1)C(C)(C)O)[C@@H](O)CC(=O)NCCc1ccccc1 | 5.52 | < 4.40 |  | < 5.00 |  | 
CC(C)C[C@H](NC(=O)[C@@H](NC(=O)[C@H](CCONC(=N)N)NC(=O)OCc1ccccc1)C(C)C)[C@@H](O)CC(=O)NCCc1ccccc1 | 7.72 | < 4.40 |  | 6.37 |  | Active
CC(C)C[C@H](NC(=O)[C@@H](NC(=O)[C@H](CCCNC(=N)N)NS(=O)(=O)Cc1ccccc1)C(C)C)[C@@H](O)CC(=O)NCCc1ccccc1 | 6.91 | < 4.40 |  | 5.39 |  | 
CC(C)C[C@H](NC(=O)[C@H](Cc1ccccc1)NC(=O)c1cnccn1)B(O)O [BORTEZOMIB] |  | 8.00 |  |  |  | 
CCC(CC)[C@H](NC(=O)[C@H](CCCNC(=N)N)NC(=O)OCc1ccccc1)C(=O)N[C@@H](CC(C)C)[C@@H](O)CC(=O)NCCc1ccccc1 | 6.95 | < 4.40 |  | 5.39 |  | 
CC(C)C[C@H](NC(=O)[C@@H](NC(=O)[C@H](CCCNC(=N)N)NC(=O)OCc1ccccc1)c1ccccc1)[C@@H](O)CC(=O)NCCc1ccccc1 (Cbz-Arg-[Phg]-[Sta]-NHPhenethyl) | 7.62 | < 4.40 | Active | 5.87 |  | 
CC(C)C[C@H](NC(=O)[C@H](CO)NC(=O)[C@H](CCCNC(=N)N)NC(=O)OCc1ccccc1)[C@@H](O)CC(=O)NCCc1ccccc1 (Cbz-Arg-Ser-[Sta]-NHPhenethyl) | < 5.00 | < 4.40 |  | < 5.00 |  | 
CC(C)C[C@H](NC(=O)[C@@H](NC(=O)[C@H](CCCNC(=N)N)NC(=O)OCc1ccccc1)C1CCCCC1)[C@@H](O)CC(=O)NCCc1ccccc1 (Cbz-Arg-[Chg]-[Sta]-NHPhenethyl) | 7.54 | 4.44 |  | 5.91 | Active | 
